Several values for one entry are separate records, joined by “and”; a condition that tells them apart may be missing. Equal values may be shown once.
What was measured:
[1] = molecular target: Inositol 1,4,5-trisphosphate receptor (Homo sapiens, UniProt Q14571+Q14573+Q14643); assay: The compound was tested for inhibitory activity against Inositol 1,4,5-trisphosphate receptor in L15 cell line; assay type: cell-based
In short: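 Incubation was 30 min at 4 °C with EGTA. Bound and free ligand were separated by vacuum filtration through glass fiber filters and counted by scintillation. IC50 and Hill slope came from computer curve fitting. At least three experiments in duplicate, mean ± SEM.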

RBL-1 = assay: Steady-State [Ca2+] Release from Saponin-Permeabilized RBL Cell Lines; assay type: functional, cell-based, Rattus norvegicus
SH-SY5Y = assay: Steady-State [Ca2+] Release from Saponin-Permeabilized SH-SY5Y cell line.; assay type: functional, cell-based, Homo sapiens
[2] = Hill slope by computer-assisted curve fitting
[3] = Hill slope by computer-assisted curve fitting.
Lvec = assay: Steady-State [Ca2+] Release from Saponin-Permeabilized Lvec Cell Lines; assay type: functional, cell-based
In short: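 ⁴⁵Ca²⁺ release end point assay at 22 °C in saponin-permeabilized L15 cells (mouse L fibroblasts overexpressing type 1 InsP₃R about 8-fold) or Lvec vector-control cells. Stores were loaded with ⁴⁵Ca²⁺ in ATP-dependent fashion to steady state (about 15 min). Buffer was 120 mM KCl, 2 mM KH₂PO₄, 5 mM succinate, 20 mM Hepes, 2 mM ATP and 2.4 mM MgCl₂, at pH 7.2, with free Ca²⁺ set to 80–150 nM with EGTA. Retained ⁴⁵Ca²⁺ was counted by scintillation. 100% was the release by 10 µM Ins(1,4,5)P₃. EC50 and Hill slope came from curve fitting. At least four experiments in duplicate, mean ± SEM.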

L15 = assay: Steady-State [Ca2+] Release from Saponin-Permeabilized L15 Cell Lines

Row | EC50 (RBL-1) | EC50 (SH-SY5Y) | EC50 (L15) | SMILES | further results
1 | – | – | – | O=P(O)(O)OC1C(O)C(OP(=O)(O)O)C(OP(=O)(O)O)C(O)C1OP(=O)(O)O (stereo unspecified) | IC50 [1]: 172 nM
2 | 4200 nM | 171 nM | – | O=P(O)(O)O[C@@H]1[C@H](O)[C@H](O)[C@@H](OP(=O)(O)O)[C@H](OP(=O)(O)O)[C@H]1O (stereo in doubt) [INS(1,4,5)P3] | –
3 | – | – | – | O=P(O)(O)O[C@@H]1[C@H](O)[C@H](O)[C@@H](OP(=O)(O)O)[C@H](OP(=O)(O)O)[C@H]1O (stereo in doubt; 1) | Hill coefficient [2]: 0.96 and 1.17; Hill coefficient [3]: 1
4 | 170 nM | 51.6 nM | 123 nM | O=P(O)(O)O[C@@H]1[C@H](O)[C@H](O)[C@@H](OP(=O)(O)O)[C@H](OP(=O)(O)O)[C@H]1O (stereo in doubt; 1) [INS(1,4,5)P3] | EC50 (Lvec): 247 nM
5 | 4300 nM | – | 740 nM | O=P(O)(O)O[C@@H]1[C@H](O)[C@H](O)[C@@H](OP(=O)(O)O)[C@H](OP(=O)(O)O)[C@H]1O (stereo in doubt; 5) [INS(1,4,5)P3] | –

— ChEMBL document CHEMBL1132647, “Synthesis, calcium mobilizing, and physicochemical properties of D-chiro-inositol 1,3,4,6-tetrakisphosphate, a novel and potent ligand at the D-myo-inositol 1,4,5-trisphosphate receptor” (J Med Chem, 1999)
